In ChEMBL document CHEMBL3085730, “Skeletal hybridization and PfRIO-2 kinase modeling for synthesis of α-pyrone analogs as anti-malarial agent” (Eur J Med Chem, 2013):
Calls of active or inactive are those of the source. The calls are words filed in the database; no cut-off is given here.

Columns and labels:
[1] = tested on: Plasmodium falciparum; assay: Antimalarial activity against ring-stage Plasmodium falciparum 3D7 assessed as schizonticidal activity after 42 hrs; format: functional, organism-based; conditions: 3D7, 42 h
Method in brief: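 Ring-stage P. falciparum 3D7-parasitised cells exposed to compound for 42 h. Blood smears scored for maturation of rings into trophozoites and schizonts. IC50 derived from schizont inhibition by regression analysis.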

[2] = tested on: Plasmodium falciparum; assay: Parasitocidal activity against ring-stage Plasmodium falciparum 3D7 assessed as minimum killing concentration incubated for 42 hrs followed by compound washout measured 72 hrs post infection in hematocrit; format: functional
Method in brief: (§1)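 After drug exposure, compound removed and cultures washed 3 times with Albumax II-free RPMI-1640. Cultures then incubated a further 72 h in complete medium with fresh hematocrit. RBCs containing viable parasite counted on thin smear to class inhibition as parasitostatic or parasitocidal.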

[3] = tested on: Plasmodium falciparum; assay: Antimalarial activity against Plasmodium falciparum 3D7 assessed as intracellular ROS generation relative to untreated control; format: functional
Method in brief: (§2)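 Parasite cultures treated with a sub-lethal concentration of compound. Intracellular ROS measured with the fluorescent probe 2',7'-dichlorofluorescein diacetate. Lipid peroxidation measured by a previously described method. Each index expressed as fold change ± SD versus untreated culture.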

[4] = tested on: Plasmodium falciparum; assay: Antimalarial activity against Plasmodium falciparum 3D7 assessed as lipid peroxidation after 48 hrs by spectrophotometry relative to untreated control; format: functional; method in brief: as §2
[5] = tested on: Plasmodium falciparum; assay: Parasitostatic activity against ring-stage Plasmodium falciparum 3D7 assessed as minimum killing concentration incubated for 42 hrs followed by compound washout measured 72 hrs post infection in hematocrit; format: functional, organism-based; method in brief: as §1

For `O=C(Nc1ccc(Br)cc1)c1c(O)cc(-c2ccccc2)oc1=O`, which IC50 [1] is on record?
Its IC50 is 0.75 µM.

What about the Activity [2] of the same compound?
The Activity was 3.9 µM.

What does the source list for `O=C(Nc1ccc(Br)cc1)c1c(N2CCCCC2)cc(-c2ccccc2)oc1=O`?
IC50 [1]: 0.337 µM; Activity [2]: 0.21 µM; fold change (FC) [3]: 1.87; fold change (FC) [4]: 4.49

With `COc1ccc(-c2cc(N3CCN(C)CC3)c(C(=O)Nc3ccc(O)cc3)c(=O)o2)cc1` as the compound, how does the IC50 [1] read?
The IC50 was 1.57 µM.

And the Activity [5]?
The Activity was “inactive”.

What about the “fold change (FC)” value [3] of the same compound?
Its value is 1.99.

What about the “fold change (FC)” value [4] of the same compound?
The value was 4.88.

`Cc1ccc(NC(=O)c2c(O)cc(-c3ccccc3)oc2=O)cc1` was tested. Which IC50 [1] did it give?
The IC50 was 1.42 µM.

And the Activity [2]?
Its Activity is 38.9 µM.

Which results are given for `O=C(Nc1ccc(F)cc1)c1c(O)cc(-c2ccccc2)oc1=O`?
IC50 [1]: 0.9 µM; Activity [2]: 2.39 µM

Which results are given for `O=C(Nc1ccc(O)cc1)c1c(N2CCCCC2)cc(-c2ccccc2)oc1=O`?
IC50 [1]: 0.765 µM; Activity [2]: 1.99 µM; fold change (FC) [3]: 1.2; fold change (FC) [4]: 9.03

Which results are given for `Cc1ccc(NC(=O)c2c(N3CCCCC3)cc(-c3ccccc3)oc2=O)cc1`?
IC50 [1]: 0.859 µM; Activity [2]: 1 µM; fold change (FC) [3]: 1.66; fold change (FC) [4]: 11.03
